Results on 31 compounds are retold here after ChEMBL document CHEMBL1154630, “Discovery of colon tumor cell growth inhibitory agents through a combinatorial approach” (Eur J Med Chem, 2010).

Test [1] has as its target T1, cGMP-inhibited 3',5'-cyclic phosphodiesterase 3A (Homo sapiens, UniProt Q14432). Put plainly: Inhibition of human recombinant PDE3A at 50 uM by fluorescence polarization assay using cAMP as substrate. (In fluorescence polarisation assays a small probe gives low polarisation when free and higher when bound to something large.)
Test [2] relates to HT-29. Put plainly: Cytotoxicity against human HT-29 cells at 50 uM after 72 hrs by celltiter glo assay. Type of test: functional. To be noted: HT-29, 72 h, read-out: GI. An outline of the steps:
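HT-29 cells in RPMI 1640 plus 5% FBS, cultures >95% viable by Trypan blue. Seeded at 5000 cells/well and incubated 18–24 h, then exposed to a single 50 μM screening dose in triplicate. Live cells measured by CellTiter-Glo luminescent ATP assay at 72 h; percent growth inhibition reported.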
Background: In ATP-based viability assays light output follows the ATP content of the culture.

Test [3] deals with T1, cGMP-inhibited 3',5'-cyclic phosphodiesterase 3A. The test is described as follows: Inhibition of human recombinant PDE3A at 50 uM by fluorescence polarization assay using cGMP as substrate.
Test [4] concerns HT-29. The test is described as follows: Cytotoxicity against human HT-29 cells after 72 hrs by celltiter glo assay. Particulars: HT-29, 72 h. The format is functional, cell-based. The method in brief: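 HT-29 cells grown in RPMI 1640 with 5% FBS, used only at >95% viability (Trypan blue). 5000 cells/well, left 18–24 h before treatment. Viability read by CellTiter-Glo luminescence (ATP content) 72 h after treatment. IC50 from 8 concentrations, at least four replicates each, fitted to a four-parameter logistic equation.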

Test [5] addresses T1, cGMP-inhibited 3',5'-cyclic phosphodiesterase 3A. Put plainly: Inhibition of human recombinant PDE3A by fluorescence polarization assay using cGMP as substrate.
Test [6] shares this target. Put plainly: Inhibition of human recombinant PDE3A by fluorescence polarization assay using cAMP as substrate.
Test [7] deals with Baculoviral IAP repeat-containing protein 5 (Homo sapiens, UniProt O15392). The test is described as follows: Inhibition of survivin.
Sequence of Baculoviral IAP repeat-containing protein 5 (O15392 whole entry): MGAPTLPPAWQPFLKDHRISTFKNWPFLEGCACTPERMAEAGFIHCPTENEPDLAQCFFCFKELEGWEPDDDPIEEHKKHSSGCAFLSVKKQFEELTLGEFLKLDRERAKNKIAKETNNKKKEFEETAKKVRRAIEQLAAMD

T1 sequence (Q14432 whole entry): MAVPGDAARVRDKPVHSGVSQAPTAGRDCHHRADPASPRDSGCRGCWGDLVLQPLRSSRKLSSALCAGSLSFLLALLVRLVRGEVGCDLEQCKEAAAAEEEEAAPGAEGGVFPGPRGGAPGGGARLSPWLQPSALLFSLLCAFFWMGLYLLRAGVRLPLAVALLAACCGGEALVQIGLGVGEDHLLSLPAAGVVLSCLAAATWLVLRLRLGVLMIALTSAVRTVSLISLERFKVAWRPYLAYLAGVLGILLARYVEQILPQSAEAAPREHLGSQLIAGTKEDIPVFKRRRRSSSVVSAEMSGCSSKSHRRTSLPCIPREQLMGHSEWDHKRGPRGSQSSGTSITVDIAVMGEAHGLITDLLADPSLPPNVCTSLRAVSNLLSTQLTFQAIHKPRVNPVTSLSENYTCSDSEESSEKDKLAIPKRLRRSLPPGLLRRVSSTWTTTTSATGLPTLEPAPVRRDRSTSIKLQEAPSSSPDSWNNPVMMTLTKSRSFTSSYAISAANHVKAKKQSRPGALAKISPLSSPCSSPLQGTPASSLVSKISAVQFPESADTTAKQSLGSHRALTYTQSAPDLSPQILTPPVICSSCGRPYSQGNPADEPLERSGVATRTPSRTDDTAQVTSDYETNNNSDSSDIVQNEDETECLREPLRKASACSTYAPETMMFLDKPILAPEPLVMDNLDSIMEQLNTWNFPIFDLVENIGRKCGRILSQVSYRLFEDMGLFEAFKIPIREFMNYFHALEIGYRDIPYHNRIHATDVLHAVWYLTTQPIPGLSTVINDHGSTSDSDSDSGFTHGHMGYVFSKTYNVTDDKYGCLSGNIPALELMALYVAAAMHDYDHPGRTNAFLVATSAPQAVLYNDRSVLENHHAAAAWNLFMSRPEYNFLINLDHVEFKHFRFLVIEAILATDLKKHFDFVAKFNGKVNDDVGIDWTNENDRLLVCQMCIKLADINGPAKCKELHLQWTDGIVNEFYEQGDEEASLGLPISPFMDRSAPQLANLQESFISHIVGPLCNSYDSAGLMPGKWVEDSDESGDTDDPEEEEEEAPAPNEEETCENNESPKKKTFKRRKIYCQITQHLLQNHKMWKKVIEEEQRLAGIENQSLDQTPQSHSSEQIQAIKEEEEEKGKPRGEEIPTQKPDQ

As to `N#Cc1c(-c2ccccc2O)cc(-c2ccc(Br)cc2)[nH]c1=N`, the inhibition in test [1] amounted to 22%; in test [3] it was 27%. Moreover, the inhibition of growth at 50 µM with HT-29 [2] turned out to be 23%.

For `COc1ccc(-c2cc(-c3ccsc3)[nH]c(=N)c2C#N)cc1`, the results for the inhibition in test [1] and in test [3] were 10% and 30%, respectively. In the test on HT-29 [2], the inhibition of growth at 50 µM came to 75%. For the same compound, half-maximal inhibition in the test on HT-29 [4] (IC50) required 2.7 µM.

Consider `N#Cc1c(-c2ccccc2O)cc(-c2ccsc2)[nH]c1=O`, for which the inhibition worked out at 21% in test [1] and 37% in test [3]. The inhibition of growth at 50 µM with HT-29 [2] amounted to 79%. This compound gave an IC50 in the test with HT-29 [4] of 46 µM.

For the compound `COc1ccc(OC)c(-c2cc(-c3ccc(Br)cc3)[nH]c(=N)c2C#N)c1`, the inhibition in test [1] and in test [3] was 20% in each case. The inhibition of growth at 50 µM with HT-29 [2] was determined as 95%. This compound showed a concentration for half-maximal inhibition (IC50) in the test on HT-29 [4] of 4 µM.

For the compound `N#Cc1c(-c2ccc(Cl)cc2)cc(-c2ccsc2)[nH]c1=N`, the inhibition in test [1] amounted to 28%; in test [3], 45%. In addition, the inhibition of growth at 50 µM in the test on HT-29 [2] was determined as 65%.

As to `N#Cc1c(-c2cccc(Cl)c2)cc(-c2ccccc2)[nH]c1=N`, the results for the inhibition in test [1] and in test [3] were 15% and 20%, respectively.

Consider `N#Cc1c(-c2cccc(Cl)c2)cc(-c2ccccc2)[nH]c1=O`, for which the inhibition in test [1] is 10%; in test [3] it was 24%. In the test with HT-29 [2], the inhibition of growth at 50 µM turned out to be 80%. The same compound yielded an IC50 in the test on HT-29 [4] of 2.1 µM.

Regarding `CCOc1ccccc1-c1cc(-c2ccsc2)[nH]c(=O)c1C#N`, the inhibition stood at 5% in test [1] and 20% in test [3]. Further, the inhibition of growth at 50 µM in the test with HT-29 [2] turned out to be 80%. Further, the IC50 in the test with HT-29 [4] came to 1.25 µM.

`COc1ccccc1-c1cc(-c2ccsc2)[nH]c(=O)c1C#N`: the results for the inhibition in test [1] and in test [3] were 10% and 8%, respectively. For the same compound, in the test on HT-29 [2], the inhibition of growth at 50 µM amounted to 20%.

For `N#Cc1c(-c2ccsc2)cc(-c2ccccc2)[nH]c1=N`, the inhibition in test [1] came to 4%; in test [3], 0%. In addition, the inhibition of growth at 50 µM with HT-29 [2] turned out to be 25%.

With `COc1ccc(OC)c(-c2cc(-c3ccc(Br)cc3)[nH]c(=O)c2C#N)c1`, the inhibition in test [1] is 8%; in test [3], 17%. In addition, in the test on HT-29 [2], the inhibition of growth at 50 µM was found to be 33%.

With `COc1ccc(-c2cc(-c3ccc(Br)cc3)[nH]c(=N)c2C#N)c(OC)c1`, the figures for the inhibition in test [1] and in test [3] were 25% and 70%, respectively. Besides, in the test on HT-29 [2], the inhibition of growth at 50 µM is 2%.

In the case of `N#Cc1c(-c2ccccc2O)cc(-c2cccc(Br)c2)[nH]c1=O`, the inhibition in test [1] stood at 20%; in test [3] it was 45%. For the same compound, in the test with HT-29 [2], the inhibition of growth at 50 µM was -5%.

Consider `N#Cc1c(-c2ccccc2Cl)cc(-c2ccc(Br)cc2)[nH]c1=N`, for which the results for the inhibition in test [1] and in test [3] were 36% and 47%, respectively. Also, the inhibition of growth at 50 µM with HT-29 [2] is -16%.

In the case of `COc1ccc(-c2cc(-c3ccc(Br)cc3)[nH]c(=O)c2C#N)c(OC)c1`, the inhibition was 2% in test [1] and -8% in test [3]. Further, in the test on HT-29 [2], the inhibition of growth at 50 µM was 0%.

As to `N#Cc1c(-c2ccc(Cl)cc2)cc(-c2ccsc2)[nH]c1=O`, the inhibition in test [1] amounted to 5%; in test [3], 14%.

With `CCOc1ccc(-c2cc(-c3ccsc3)[nH]c(=N)c2C#N)cc1`, the inhibition was 55% in test [1] and 80% in test [3]. The inhibition of growth at 50 µM in the test on HT-29 [2] was -10%. Further, the results for the IC50 in test [5] and in test [6] were 13.5 µM and 13.3 µM, respectively.

`N#Cc1c(-c2ccccc2O)cc(-c2ccccc2Br)[nH]c1=N`: the inhibition in test [1] is 20%; in test [3], 40%. In addition, in the test on HT-29 [2], the inhibition of growth at 50 µM was 28%.

As to `CCOc1ccccc1-c1cc(-c2ccsc2)[nH]c(=N)c1C#N`, the inhibition in test [1] is 37%; in test [3] it was -10%. The inhibition of growth at 50 µM in the test on HT-29 [2] was determined as 92%. The compound also registered an IC50 in the test on HT-29 [4] of 6 µM.

Take `CCOc1ccc(-c2cc(-c3ccsc3)[nH]c(=O)c2C#N)cc1`: the results for the inhibition in test [1] and in test [3] were 7% and 0%, respectively. Moreover, the inhibition of growth at 50 µM in the test with HT-29 [2] is -1%.

Consider `COc1ccc(-c2cc(-c3ccsc3)[nH]c(=O)c2C#N)cc1`, for which the inhibition is 8% in test [1] and 0% in test [3]. Besides, the inhibition of growth at 50 µM in the test on HT-29 [2] is -20%.

On to `N#Cc1c(-c2ccccc2)cc(-c2cc(Br)ccc2O)[nH]c1=O`, for which, in test [7], the Kd worked out at 5.7 µM.

Take `N#Cc1c(-c2ccccc2O)cc(-c2ccc(Br)cc2)[nH]c1=O`: the inhibition in test [1] is 10%; in test [3], 28%. Further, the inhibition of growth at 50 µM in the test with HT-29 [2] turned out to be 94%. The half-inhibitory concentration (IC50) with HT-29 [4] is 21 µM.

For `N#Cc1c(-c2ccsc2)cc(-c2ccccc2)[nH]c1=O`, the figures for the inhibition in test [1] and in test [3] were 7% and 9%, respectively. In addition, the inhibition of growth at 50 µM with HT-29 [2] is -10%.

For the compound `N#Cc1c(-c2ccccc2O)cc(-c2cccc(Br)c2)[nH]c1=N`, the figures for the inhibition in test [1] and in test [3] were 18% and 36%, respectively. Further, the inhibition of growth at 50 µM in the test on HT-29 [2] came out at 30%.

For the compound `N#Cc1c(-c2ccccc2Cl)cc(-c2ccc(Br)cc2)[nH]c1=O`, the inhibition was 18% in test [1] and 36% in test [3]. The inhibition of growth at 50 µM with HT-29 [2] came out at 5%.

Regarding `N#Cc1c(-c2ccccc2O)cc(-c2ccccc2Br)[nH]c1=O`, the values for the inhibition in test [1] and in test [3] were 34% and 50%, respectively. In addition, the inhibition of growth at 50 µM in the test with HT-29 [2] is 22%.

As for `N#Cc1c(-c2cccc(Cl)c2)cc(-c2ccc(Br)cc2)[nH]c1=N`, the inhibition was found to be 10% in test [1] and 13% in test [3]. Moreover, the inhibition of growth at 50 µM with HT-29 [2] is 7%.

On to `N#Cc1c(-c2ccccc2O)cc(-c2ccsc2)[nH]c1=N`, for which the inhibition was 21% in test [1] and 26% in test [3]. The inhibition of growth at 50 µM in the test with HT-29 [2] worked out at 44%.

With `N#Cc1c(-c2cccc(Cl)c2)cc(-c2ccc(Br)cc2)[nH]c1=O`, the figures for the inhibition in test [1] and in test [3] were 8% and 21%, respectively. Moreover, the inhibition of growth at 50 µM in the test with HT-29 [2] is 7%.

On to `COc1ccccc1-c1cc(-c2ccsc2)[nH]c(=N)c1C#N`, for which, in test [1], the inhibition is 47%. In the test with HT-29 [2], the inhibition of growth at 50 µM was determined as 78%. This compound also showed a half-inhibitory concentration (IC50) with HT-29 [4] of 35 µM.

One may read the inhibition as the drop in the measured response relative to a control, in per cent. One may read the IC50 as the concentration at which inhibition is half-maximal. In general, Kd refers to the free concentration of one partner at which half of the binding sites on the other are occupied at equilibrium, for simple one-to-one binding. Higher therefore signals a looser complex.
